In ChEMBL document CHEMBL4229372, “Synthesis and anti-mitotic activity of 2,4- or 2,6-disubstituted- and 2,4,6-trisubstituted-2H-pyrazolo[4,3-c]pyridines” (2018):
Activity calls are given as the source filed them. The calls are words filed in the database; no cut-off is given here.

Legend:
[1] = system: K562; assay: Cell cycle arrest in human K562 cells assessed as accumulation at G2/M phase at 10 uM after 24 hrs by propidium iodide staining-based flow cytometric analysis (reference value: 15%); format: functional
[2] = system: K562; assay: Cell cycle arrest in human K562 cells assessed as accumulation at G2/M phase after 24 hrs by propidium iodide staining-based flow cytometric analysis; format: functional
[3] = system: K562; assay: Cell cycle arrest in human K562 cells assessed as accumulation at G2/M phase assessed as accumulation of histone H3 phosphorylation at serine 10 residues at 5 uM after 24 hrs by propidium iodide staining-based flow cytometric analysis (reference value: 2.2%); format: functional
[4] = system: K562; assay: Induction of apoptosis in human K562 cells assessed as activation of caspase 3/7 using Ac-DEVD-AMC as substrate after 24 hrs by fluorescence assay; format: functional, cell-based
Method in brief: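 K562 cells were cultured overnight and treated with increasing concentrations for 24 h. Lysis buffer (3×; HEPES pH 7.4, NaCl, KCl, MgCl2, EGTA, NP40, CHAPS, sucrose, DTT, PMSF) containing 150 μM Ac-DEVD-AMC was added for 2 h. Fluorescence was read at 346/442 nm and normalized to untreated control.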

[5] = target: Cyclin-dependent kinase 1 (Homo sapiens) (UniProt P06493); assay: Inhibition of CDK1 (unknown origin)
Chain of Cyclin-dependent kinase 1 (Homo sapiens) (P06493 whole entry, looked up): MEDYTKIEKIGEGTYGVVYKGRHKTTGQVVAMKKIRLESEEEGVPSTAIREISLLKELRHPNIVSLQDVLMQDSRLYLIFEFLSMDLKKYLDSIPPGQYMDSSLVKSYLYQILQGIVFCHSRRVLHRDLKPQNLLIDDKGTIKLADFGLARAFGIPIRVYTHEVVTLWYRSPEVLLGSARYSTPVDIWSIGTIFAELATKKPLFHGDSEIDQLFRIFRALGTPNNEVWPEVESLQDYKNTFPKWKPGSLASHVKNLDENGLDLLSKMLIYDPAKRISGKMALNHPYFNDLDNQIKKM

[6] = target: T1, Serine/threonine-protein kinase Chk1 (Homo sapiens) (UniProt O14757); assay: Inhibition of CHK1 (unknown origin)
T1 sequence (whole entry): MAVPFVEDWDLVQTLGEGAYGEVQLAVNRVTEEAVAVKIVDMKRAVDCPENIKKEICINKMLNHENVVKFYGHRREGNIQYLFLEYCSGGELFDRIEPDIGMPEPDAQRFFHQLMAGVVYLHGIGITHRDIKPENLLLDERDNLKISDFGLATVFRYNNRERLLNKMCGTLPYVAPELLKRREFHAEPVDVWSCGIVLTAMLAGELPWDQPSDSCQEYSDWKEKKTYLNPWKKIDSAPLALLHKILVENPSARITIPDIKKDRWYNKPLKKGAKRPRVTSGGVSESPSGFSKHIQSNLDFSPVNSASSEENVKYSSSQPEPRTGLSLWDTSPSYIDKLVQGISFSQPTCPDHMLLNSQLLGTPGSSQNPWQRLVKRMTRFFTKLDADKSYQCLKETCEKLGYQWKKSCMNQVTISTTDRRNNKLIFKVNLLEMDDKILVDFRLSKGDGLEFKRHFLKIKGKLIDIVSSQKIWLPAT

[7] = target: Serine/threonine-protein kinase 38 (Homo sapiens) (UniProt Q15208); assay: Inhibition of NDR1 (unknown origin)
Chain of Serine/threonine-protein kinase 38 (Homo sapiens) (Q15208 2-465 limits assumed): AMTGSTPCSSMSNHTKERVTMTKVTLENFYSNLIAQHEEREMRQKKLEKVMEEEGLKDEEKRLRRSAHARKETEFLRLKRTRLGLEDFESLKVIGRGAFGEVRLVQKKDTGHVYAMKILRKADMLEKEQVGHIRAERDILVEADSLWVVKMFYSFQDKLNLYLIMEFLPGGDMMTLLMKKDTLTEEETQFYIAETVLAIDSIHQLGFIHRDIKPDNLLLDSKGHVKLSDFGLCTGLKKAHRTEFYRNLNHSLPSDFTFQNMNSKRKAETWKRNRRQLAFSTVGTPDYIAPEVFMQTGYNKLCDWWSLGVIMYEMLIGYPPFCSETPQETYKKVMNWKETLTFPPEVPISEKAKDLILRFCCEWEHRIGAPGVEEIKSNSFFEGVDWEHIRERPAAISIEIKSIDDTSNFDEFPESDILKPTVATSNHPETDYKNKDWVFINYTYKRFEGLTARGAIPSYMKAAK

[8] = target: T2, Dual specificity protein kinase TTK (Homo sapiens) (UniProt P33981); assay: Inhibition of TTK (unknown origin)
T2 sequence (whole entry): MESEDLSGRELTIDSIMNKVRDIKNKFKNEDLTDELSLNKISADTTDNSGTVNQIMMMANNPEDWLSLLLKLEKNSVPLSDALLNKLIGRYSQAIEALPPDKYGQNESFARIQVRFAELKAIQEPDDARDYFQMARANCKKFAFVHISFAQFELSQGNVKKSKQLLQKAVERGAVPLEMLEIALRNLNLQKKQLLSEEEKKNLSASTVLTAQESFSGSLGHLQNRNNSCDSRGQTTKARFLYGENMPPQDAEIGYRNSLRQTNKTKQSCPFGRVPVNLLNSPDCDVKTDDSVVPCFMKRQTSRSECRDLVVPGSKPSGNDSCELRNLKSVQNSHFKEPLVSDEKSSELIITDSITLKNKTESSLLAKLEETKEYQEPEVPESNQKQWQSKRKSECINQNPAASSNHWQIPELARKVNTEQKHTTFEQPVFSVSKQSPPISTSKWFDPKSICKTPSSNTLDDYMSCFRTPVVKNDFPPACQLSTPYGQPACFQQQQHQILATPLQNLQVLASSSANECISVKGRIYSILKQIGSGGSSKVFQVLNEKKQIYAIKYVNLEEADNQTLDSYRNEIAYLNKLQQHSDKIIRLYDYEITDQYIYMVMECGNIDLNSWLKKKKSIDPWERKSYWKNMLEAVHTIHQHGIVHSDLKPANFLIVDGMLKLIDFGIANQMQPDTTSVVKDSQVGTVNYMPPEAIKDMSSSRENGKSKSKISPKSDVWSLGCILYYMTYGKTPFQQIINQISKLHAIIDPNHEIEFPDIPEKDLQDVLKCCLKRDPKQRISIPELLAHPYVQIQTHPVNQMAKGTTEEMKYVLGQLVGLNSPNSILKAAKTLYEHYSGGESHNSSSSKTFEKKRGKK

[9] = system: K562; assay: Induction of apoptosis in human K562 cells assessed as increase in phosphorylated Bcl2 level at 1.25 to 20 uM after 24 hrs by immunoblotting; format: functional, cell-based
Method in brief: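 Cells treated 24 h with a range of doses, with 1 μM doxorubicin as control. Cells were harvested into Laemmli buffer, run on SDS-PAGE and blotted to nitrocellulose. Membranes were probed overnight with primary antibodies (PARP, Ser139-phospho-H2AX, Bcl-2, β-actin loading control), then peroxidase secondaries, with ECL detection on a CCD imager.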

## CCCCCc1cc2nn(-c3ccccc3)cc2cn1
[1]
  Activity: 82%
[2]
  Activity: Dose-dependent effect
[3]
  Activity: 20.4%
[4]
  Activity: Dose-dependent effect
[5]
  inhibition: inactive
[6]
  inhibition: inactive
[7]
  inhibition: inactive
[8]
  inhibition: inactive
[9]
  Activity: Active
